# This is a sample that favours compounds with a hit; in the whole collection about 1.8% have one here.
# M5 ag: agonists of human muscarinic M5 receptor (CHRM5). activation, % at 3 µM. CHO-K1 hM5 cells, Fluo-8 calcium fluorescence; 0% DMSO wells, 100% maximal acetylcholine response. 360,000 tested, 0.19% active;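 active means activation above the run's mean over test compounds plus 3 SD, cut at about 23% in these data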;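 further: signal is peak over basal fluorescence ratio across the kinetic read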
# CHRM5 PAM: positive allosteric modulators of human muscarinic M5 receptor; P08912; CHO-K1 hM5, Fluo-8 calcium, ACh EC20 PAM; 0% = ACh EC20, 100% = ACh EC100; activation, % at 3 µM; 360,000 tested, 0.3% active; AID 624038;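 active means activation above the run cutoff, the mean activation of all test compounds plus 3 SD, cut at about 18% in these data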
#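 Assay system: CHO-K1 hM5 cells. Also added: acetylcholine at EC20 concentration, added after compound. Dosing: 3 µM, single dose. Times: compound preincubation 140 s before EC20 acetylcholine addition. Signal: Fluo-8 calcium fluorescence. Measure: % activation relative to EC20 and EC100 ACh responses. Repeats: singlicate, one well per test compound.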
# CHRM4 antagonist: blocks acetylcholine activation of human M4 receptor. P08173. CHO-hM4 cells, ACh EC80, Fluo-8 calcium fluorescence. inhibition, % at 3 µM. 360,000 tested, 0.73% active;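 active means inhibition above its plate's cutoff, the mean inhibition of sample wells plus 3 SD, cut at about 27% in these data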;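 further: 0% = acetylcholine EC80 with DMSO and 100% = DMSO without agonist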
# Target sequence (P08173 whole entry, looked up): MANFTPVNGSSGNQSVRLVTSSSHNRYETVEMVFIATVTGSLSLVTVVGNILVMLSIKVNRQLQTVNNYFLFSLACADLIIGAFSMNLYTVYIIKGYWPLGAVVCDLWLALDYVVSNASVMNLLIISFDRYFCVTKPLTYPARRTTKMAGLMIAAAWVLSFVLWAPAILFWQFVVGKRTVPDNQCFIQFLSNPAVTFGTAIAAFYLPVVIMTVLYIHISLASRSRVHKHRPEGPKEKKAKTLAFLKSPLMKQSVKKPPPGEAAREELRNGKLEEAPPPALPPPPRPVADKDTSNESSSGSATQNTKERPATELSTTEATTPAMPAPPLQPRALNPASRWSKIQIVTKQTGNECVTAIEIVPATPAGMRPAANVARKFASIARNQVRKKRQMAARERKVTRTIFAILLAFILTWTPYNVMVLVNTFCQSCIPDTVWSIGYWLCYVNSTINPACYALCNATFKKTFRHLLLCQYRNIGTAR
# CHRM5 antagonist: blocks acetylcholine activation of human M5 receptor | inhibition, % at 3 µM | 360,000 tested, 0.59% active | CHO-hM5 cells, Fluo-8 calcium fluorescence, ACh EC80;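 active means inhibition above a per-plate cutoff, the mean of that plate's test compounds plus 3 SD, cut at about 27% in these data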;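 further: 0% = acetylcholine EC80 with DMSO and 100% = DMSO without agonist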
# CHRM4 agonist: agonists of human muscarinic M4 receptor (CHRM4) | P08173 | CHO-K1 hM4/Gqi5, Fluo-8 calcium fluorescence; vehicle 0%, full acetylcholine response 100% | activation, % at 3 µM | 360,000 tested, 0.14% active | AID 624127;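 active means activation above the run mean over all test wells plus 3 SD, cut at about 32% in these data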;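 further: peak over basal fluorescence ratio per well then scaled between controls; 0% = DMSO wells and 100% = acetylcholine at EC100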
# M4 PAM: positive allosteric modulators of human muscarinic M4 receptor. P08173. CHO-K1 hM4/Gqi5, Fluo-8 calcium fluorescence, ACh EC20; 0% = ACh EC20, 100% = maximal ACh. activation, % at 3 µM. 360,000 tested, 0.4% active. AID 624126;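 active means activation above its plate's cutoff, the mean activation of sample wells plus 3 SD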
# * = called active by the depositor.
SMILES,M5 ag,CHRM5 PAM,CHRM4 antagonist,CHRM5 antagonist,CHRM4 agonist,M4 PAM
CN(C(=O)COC(=O)c1ccc2ccccc2n1)C1CCCCC1,2,11,2,0,2,25*
Cc1c(CCC(=O)O)c(=O)oc2cc3occ(-c4ccc(F)cc4)c3cc12,-1,35*,-12,38*,1,5
O=C(Nc1cccc(F)c1)C1CCCN(C(=O)c2ccc(Cl)cc2)C1 (stereo not given),3,-5,-2,4,6,-2
O=C(CCc1nnc(-c2ccccc2)o1)c1ccc(Cl)cc1,0,8,13,6,2,33*
COc1ccc(NC(=O)CCC(=O)N2CCC(c3ccccc3)=N2)cc1S(=O)(=O)N1CCCCC1,-1,-7,-6,8,0,4
CC(C)C(=O)Nc1cccc(-c2nc3ncccc3o2)c1,-1,-6,8,9,3,1
O=C(Nc1cccc(NC(=O)c2ccc(-c3cccc(Br)c3)o2)c1)c1ccco1,2,-10,33*,19,12,-16
O=C1c2ccccc2C(Nc2cccnc2)N1Cc1ccccc1Cl (stereo not given),-2,-9,4,7,12,-11
OC1(c2cccc(C(F)(F)F)c2)CCN(c2ncnc3c2[nH]c2ccc(F)cc23)CC1,1,-22,20,31*,15,-19
O=C(COc1ccc(C(=O)c2ccccc2)cc1)Nc1cccnc1,8,-15,17,31*,20,-6
CCN(CC)CCN(Cc1cc2cccc(C)c2[nH]c1=O)C(=S)Nc1ccccc1,63*,-31,4,58*,1,-9
CC(=O)NS(=O)(=O)c1ccc(NC(=O)C2c3ccccc3Oc3ccccc32)cc1,-9,22*,-11,-10,1,17
CC(Oc1ccc(Cl)cc1)C(=O)NNC(=S)NC(=O)c1ccco1 (stereo not given),26*,-11,13,6,63*,-10
COc1cc(OC)cc(-c2noc(-c3csc([C@@H]4C[C@H](O)[C@@H](CO)O4)n3)n2)c1,-2,-2,-12,2,3,9
O=C(Nc1ccc(F)c(Cl)c1)Nc1csc2ccccc12,7,-26,18,34*,20,-11
CS(=O)(=O)c1ccc2nc(NC(=O)Nc3cccc(Cl)c3)sc2c1,9,-24,16,32*,22,-6
O=C(c1ccc(=O)oc1)N1CCN(C(c2ccccc2)c2ccccc2)CC1,-7,-23,43*,36*,3,-14
CC(C)N(C(=O)c1ccc(Cc2cn(C)c3ccccc23)nc1)C(C)C,1,0,2,-4,2,0
COC(=O)C1(c2ccccc2)NC(c2cccs2)C2C(=O)N(C)C(=O)C21 (stereo not given),-5,0,6,-4,0,-3
Cc1ccc(/C=C/C(=O)NC2CCCCCCC2)o1,-2,2,7,5,0,28*
Cc1ccc(NC2SC(=O)N(Cc3cccc(C(=O)O)c3)C2=O)cc1 (stereo not given),-1,23*,-5,-1,0,1
O=C(CN1CCC(NC(=O)Nc2ccccc2-c2ccccc2)CC1)NCc1ccco1,-7,-18,17,61*,2,-20
CCN(CC)CCNC(=O)Cn1nc(-c2ccc(C)cc2)ccc1=O,-2,5,11,-4,1,1
O=C(CCCN1C(=O)c2ccccc2C1=O)Nc1ccc(S(=O)(=O)N2CCOCC2)cc1,-4,-6,28*,7,2,11
O=C(c1cc(COc2cccc3cccnc23)on1)N1CCC[C@H]1CO,1,-2,6,14,1,-2
SMILES,M5 ag,CHRM5 PAM,CHRM4 antagonist,CHRM5 antagonist,CHRM4 agonist,M4 PAM
CCOC(=O)c1c(C)nsc1NC(=O)C1CCCCC1,3,8,-26,-10,-1,14*
CN(C)CCCn1c(=O)n(CCc2ccccc2)c(=O)c2c3c(sc21)CCCCC3,-1,-18,22,26,25,-13
CCC(C)[C@H](NC(=O)N1CC(=O)Nc2ccccc21)C(=O)N1CCC[C@@H]1C(=O)O (stereo not given in full),1,-3,-14,5,0,-1
Cc1c(C(=O)OC(C)CCN(C)C)oc2ccccc12 (stereo not given),-5,-13,31*,7,1,-21
COC(=O)[C@@]1(Cc2ccc(F)cc2)[C@H]2c3cc(C(=O)N(C)C)n(Cc4ccc(C)c(F)c4F)c3C[C@H]2CN1C(=O)c1ccccc1,1,-4,0,5,2,1
O=S(=O)(/N=S1/CC=CCN1S(=O)(=O)c1ccccc1)c1ccccc1 (stereo not given),26*,3,16,6,22,-7
O=C1CSC(c2ccccn2)N1c1ccc(Br)cc1 (stereo not given),-13,3,61*,7,0,-22
Cc1ccc(NC(=O)c2cnccn2)cc1S(=O)(=O)N1CCCCCC1,-2,-4,-1,28*,1,3
Nc1ccc2c3c(cccc13)-c1ccccc1-2,205*,-31,31*,63*,31,-6
Fc1ccc2[nH]c3c(N4CCc5ccccc5C4)ncnc3c2c1,6,-27,23,27*,18,-16
Cc1cccc(C)c1NC(=O)[C@@]1(CC(=O)O)CC(/C=C/c2ccccc2)=NO1,-4,1,-23,-4,3,14*
CCOC(=O)/C=c1\s/c(=C(\C#N)C(N)=O)n(-c2ccccc2)c1=O,4,7,-7,-3,3,0
CNC(=S)N1CCC(NC(=O)C(Cc2ccc(OC)cc2)NC(C)=O)CC1 (stereo not given),2,8,-3,-1,1,-1
Nc1[nH]n2c(=O)c3c(nc2c1N=Nc1ccccc1)CCCC3,-4,8,10,21,1,30*
C[C@@H]1CN([C@@H](C)CO)S(=O)(=O)c2ccc(-c3ccc(C#N)cc3)cc2O[C@@H]1CN(C)Cc1ccccn1,0,-5,6,5,17,-12
C=Cc1ccc(CC2(C)C(=O)Nc3ccc(-c4cccnc4)cc32)cc1 (stereo not given),1,-8,3,-2,12,-10
